Reference: ChEMBL document CHEMBL2146388, “Sinularosides A and B, bioactive 9,11-secosteroidal glycosides from the South China Sea soft coral Sinularia humilis Ofwegen” (J Nat Prod, 2012)
Active and inactive are the calls of the source. The calls are words filed in the database; no cut-off is given here.

What was measured:
Priestia megaterium = experiment: Antibacterial activity against Bacillus megaterium assessed as zone of inhibition at 0.05 mg by agar diffusion method; format: functional; conditions: read-out: IZ
Summary of the method: (§1)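 Compound is dissolved in acetone at 1.0 mg/mL, and 0.05 mg is applied to a sterile 9 mm filter disk. The disk is placed on NB agar and sprayed with a bacterial suspension. Read-out is the inhibition zone around the disk. Acetone serves as the solvent control.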

Escherichia coli = experiment: Antibacterial activity against Escherichia coli assessed as zone of inhibition at 0.05 mg by agar diffusion method; format: functional; conditions: read-out: IZ; summary of the method: as §1
[Chlorella] fusca = Antimicrobial activity against Chlorella fusca assessed as zone of inhibition at 0.05 mg by agar diffusion method; format: functional; conditions: Scenedesmus fuscus; read-out: IZ
Summary of the method: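 The microalga Chlorella fusca is tested on CP medium. A sterile 9 mm paper disk carries 0.05 mg of compound from a 1.0 mg/mL acetone solution and is placed on the agar, which is then sprayed with the algal suspension. The zone of growth inhibition is recorded, with acetone as control.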

Microbotryum violaceum = experiment: Antifungal activity against Microbotryum violaceum assessed as zone of inhibition at 0.05 mg by agar diffusion method; format: functional; conditions: read-out: IZ
Summary of the method: (§2)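 Fungi are grown on MPY medium. A 9 mm sterile filter disk is loaded with 0.05 mg of compound (50 μL of a 1.0 mg/mL acetone solution), laid on the agar, and then sprayed with a fungal suspension. The inhibition zone is scored, with an acetone control.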

HepG2 = experiment: Cytotoxicity against human HepG2 cells by MTT assay; format: functional, cell-based
Summary of the method: (§3)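 Growth inhibition is read colorimetrically by a modified MTT method on HepG2 or Caco-2 cells. Adriamycin is the positive control. IC50 is reported.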

Caco-2 = experiment: Cytotoxicity against human Caco2 cells by MTT assay; format: functional, cell-based; summary of the method: as §3
Zymoseptoria tritici = experiment: Antifungal activity against Septoria tritici assessed as zone of inhibition at 0.05 mg by agar diffusion method; format: functional; conditions: read-out: IZ; summary of the method: as §2

Row | Structure (SMILES) | zone of inhibition at 50 µg/disc (Priestia megaterium) | zone of inhibition at 50 µg/disc (Escherichia coli) | zone of inhibition at 50 µg/disc ([Chlorella] fusca) | zone of inhibition at 50 µg/disc (Microbotryum violaceum) | growth inhibition (GI) (HepG2) | growth inhibition (GI) (Caco-2) | zone of inhibition at 50 µg/disc (Zymoseptoria tritici) | IC50 (HepG2) | IC50 (Caco-2)
1 | CC1(C)S[C@@H]2[C@H](NC(=O)Cc3ccccc3)C(=O)N2[C@H]1C(=O)O [PENICILLIN G] | 28 mm | 20 mm |  |  |  |  |  |  | 
2 | CN[C@@H]1[C@H](O[C@H]2[C@H](O[C@H]3[C@H](O)[C@@H](O)[C@H](N=C(N)N)[C@@H](O)[C@@H]3N=C(N)N)O[C@@H](C)[C@]2(O)C=O)O[C@@H](CO)[C@H](O)[C@H]1O [STREPTOMYCIN] | 30 mm | 25 mm |  |  |  |  |  |  | 
3 | C=C(CC[C@@H](C)[C@H]1CC[C@@H]([C@@H]2CC=C3C[C@@H](O[C@@H]4O[C@@H](C)[C@@H](O)[C@@H](O)[C@@H]4O)CC[C@]3(C)C2=O)[C@]1(C)CCO)C(C)C [SINULAROSIDE A] | 30 mm | 0 mm | 12 mm | 17 mm | inactive | inactive | 14 mm |  | 
4 | COc1cccc2c1C(=O)c1c(O)c3c(c(O)c1C2=O)C[C@@](O)(C(=O)CO)C[C@@H]3O[C@H]1C[C@H](N)[C@H](O)[C@H](C)O1 [DOXORUBICIN] |  |  |  |  |  |  |  | 2700 nM | 2700 nM
5 | C=C(CC[C@@H](C)[C@H]1CC[C@@H]([C@@H]2CC=C3C[C@@H](O[C@@H]4O[C@@H](C)[C@@H](OC(C)=O)[C@@H](O)[C@@H]4O)CC[C@]3(C)C2=O)[C@]1(C)CCO)C(C)C [SINULAROSIDE B] | 30 mm | 0 mm | 14 mm | 17 mm | inactive | inactive | 15 mm |  | 
6 | CC(=O)N1CCN(c2ccc(OCC3COC(Cn4ccnc4)(c4ccc(Cl)cc4Cl)O3)cc2)CC1 (configuration not stated) [KETOCONAZOLE] |  |  |  | 15 mm |  |  | 14 mm |  | 
